Active and inactive are the calls of the source. The calls are words filed in the database; no cut-off is given here.

T2 sequence (P20272 whole entry): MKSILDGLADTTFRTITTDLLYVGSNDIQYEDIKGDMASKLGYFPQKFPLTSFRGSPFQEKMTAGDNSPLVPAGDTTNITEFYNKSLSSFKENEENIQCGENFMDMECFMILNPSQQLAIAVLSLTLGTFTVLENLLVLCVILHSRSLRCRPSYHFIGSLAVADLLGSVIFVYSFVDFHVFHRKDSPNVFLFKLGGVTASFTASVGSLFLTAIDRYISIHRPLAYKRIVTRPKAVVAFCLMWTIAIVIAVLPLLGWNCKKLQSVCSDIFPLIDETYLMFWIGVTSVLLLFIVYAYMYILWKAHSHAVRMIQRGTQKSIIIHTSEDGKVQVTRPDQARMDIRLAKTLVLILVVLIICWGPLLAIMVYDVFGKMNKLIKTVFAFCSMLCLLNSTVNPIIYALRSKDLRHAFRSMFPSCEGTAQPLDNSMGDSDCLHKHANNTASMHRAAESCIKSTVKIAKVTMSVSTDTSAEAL

For the first experiment, the target named is Cannabinoid receptor 1 (Mus musculus) (UniProt P47746). Description: Agonist activity at CB1 receptor in CD1 mouse vas deferens assessed as inhibition of electrically-evoked contraction at 0.01 to 1 nM after 15 mins. The class given is functional, tissue-based.
Chain of Cannabinoid receptor 1 (Mus musculus) (P47746 whole entry): as the sequence (P20272 whole entry) above, with E95D counted along it
Details: not given
A digest of the protocol:
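Vasa deferentia from male CD-1 mice (25–30 g) cycled through 5 min stimulation (15 pulses per min, 70 V, 15 Hz, 2 ms) and 10 min rest, with isometric force recorded. Doses were added stepwise at 15 min intervals, and Krebs was replaced before each dose. Inhibition was read 15 min after each dose against the last pre-agonist contraction (100%). One curve was built per tissue.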
In the case of `CCCCC/C=C\C/C=C\C/C=C\C/C=C\CCCCNS(=O)(=O)NCCC`, the inhibition entry was “inactive”.

Consider `CCCCC/C=C\C/C=C\CCCCCCCCNS(N)(=O)=O`, for which the inhibition entry is “inactive”.

Regarding `CCCCCCCC/C=C\CCCCCCCCNS(N)(=O)=O`, the inhibition result is “inactive”.

As for `CCCNS(=O)(=O)NC(C)C12CC3CC(CC(C3)C1)C2` (configuration not stated), the inhibition entry is “inactive”.

Turning to `NS(=O)(=O)NC1C2CC3CC(C2)CC1C3` (configuration not stated), the inhibition result was “inactive”.

With `CCCCC/C=C\C/C=C\CCCCCCCCNS(=O)(=O)NCCC`, the inhibition result is “inactive”.

`CC(NS(N)(=O)=O)C12CC3CC(CC(C3)C1)C2` (configuration not stated): the inhibition entry was “inactive”.

For the compound `CCCCC/C=C\C/C=C\C/C=C\C/C=C\CCCCNS(N)(=O)=O`, the inhibition entry is “inactive”.

Turning to `CCCCCCCCCCCCCCCCCCNS(N)(=O)=O`, the inhibition result was “inactive”.

With `CCCCCCCC/C=C\CCCCCCCCNS(=O)(=O)NCCC`, the inhibition entry was “inactive”.

Regarding `CCCNS(=O)(=O)NC12CC3CC(CC(C3)C1)C2`, the inhibition result was “inactive”.

Regarding `CCCNS(=O)(=O)NC1C2CC3CC(C2)CC1C3` (configuration not stated), the inhibition result is “inactive”.

As to `CCCCCCCCCCCCCCCCCCNS(=O)(=O)NCCC`, the inhibition entry is “inactive”.

The target in the next experiment is T1, Fatty-acid amide hydrolase 1 (Rattus norvegicus) (UniProt P97612).
T1 sequence (whole entry): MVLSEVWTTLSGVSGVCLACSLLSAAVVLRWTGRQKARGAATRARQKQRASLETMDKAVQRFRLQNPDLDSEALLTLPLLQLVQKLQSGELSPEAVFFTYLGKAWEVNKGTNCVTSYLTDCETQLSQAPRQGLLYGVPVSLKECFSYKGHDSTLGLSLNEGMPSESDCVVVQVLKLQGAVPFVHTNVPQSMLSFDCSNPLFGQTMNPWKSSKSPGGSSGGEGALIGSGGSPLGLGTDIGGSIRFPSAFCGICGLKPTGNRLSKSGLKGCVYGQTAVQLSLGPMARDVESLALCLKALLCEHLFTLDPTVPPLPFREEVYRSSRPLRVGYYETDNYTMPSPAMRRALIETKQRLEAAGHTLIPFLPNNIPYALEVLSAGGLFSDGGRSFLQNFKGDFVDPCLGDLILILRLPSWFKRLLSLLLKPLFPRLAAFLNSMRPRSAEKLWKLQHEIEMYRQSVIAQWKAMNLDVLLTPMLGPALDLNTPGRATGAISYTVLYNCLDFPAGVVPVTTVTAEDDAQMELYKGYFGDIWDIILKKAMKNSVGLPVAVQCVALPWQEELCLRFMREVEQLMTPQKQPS
Description: Inhibition of FAAH in rat brain homogenates assessed as membrane bound [3H]anandamide level at 1 uM relative to control.
Details: not given
The class given is tissue-based. Also on record: scale not given: the % may be the effect or the level left. A digest of the protocol: (§1)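 Brain membrane FAAH. Tissue was homogenized in 50 mM Tris pH 8 with 0.32 M sucrose, spun at 1000g for 5 min, and the supernatant spun at 45,000g for 30 min. The pellet was solubilized in Tris at 0–4 °C, protein measured by Bradford, and samples stored at −70 °C. Substrate was arachidonyl-[1-3H]-ethanolamide, and [3H]ethanolamine was counted in the aqueous phase after chloroform extraction. Conditions were linear in time and protein; activity is given as % of control at 10^-6 and 10^-7 M.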
Consider `CCCCCCCC/C=C\CCCCCCCCNS(N)(=O)=O`, for which the Activity was found to be 102%.

Turning to `CCCCCCCCCCCCNS(N)(=O)=O`, the Activity is 99.3%.

Turning to `CCCCCCCCCCCCCCCCNS(N)(=O)=O`, the Activity is 103%.

In the case of `CCCCCCCCCCCCCCCCCCNS(N)(=O)=O`, the Activity came to 99.4%.

Turning to `CCCCCCCC/C=C\CCCCCCCCNS(=O)(=O)NCCC`, the Activity is 96.5%.

With `CCCNS(=O)(=O)NC12CC3CC(CC(C3)C1)C2`, the Activity was 92.6%.

Turning to `CCCCCCCCCCCCCCNS(N)(=O)=O`, the Activity turned out to be 109%.

Take `CCCCCCCCCCCCCCCCCCNS(=O)(=O)NCCC`: the Activity stood at 110%.

The target in the next experiment is T1, Fatty-acid amide hydrolase 1 (Rattus norvegicus). The experiment in a line: Inhibition of FAAH in rat brain homogenates assessed as membrane bound [3H]anandamide level at 0.1 uM relative to control. Also on record: scale not given: the % may be the effect or the level left. The class given is tissue-based.
Details: not given
A digest of the protocol: as §1
As for `CCCCCCCC/C=C\CCCCCCCCNS(N)(=O)=O`, the Activity turned out to be 100%.

As for `CCCCCCCCCCCCNS(N)(=O)=O`, the Activity came out at 108%.

As to `CCCCCCCCCCCCCCCCNS(N)(=O)=O`, the Activity worked out at 114%.

Consider `CCCCCCCCCCCCCCCCCCNS(N)(=O)=O`, for which the Activity came out at 106%.

As to `CCCCCCCC/C=C\CCCCCCCCNS(=O)(=O)NCCC`, the Activity was 101%.

As for `CCCNS(=O)(=O)NC12CC3CC(CC(C3)C1)C2`, the Activity was determined as 90.4%.

With `CCCCCCCCCCCCCCNS(N)(=O)=O`, the Activity turned out to be 109%.

On to `CCCCCCCCCCCCCCCCCCNS(=O)(=O)NCCC`, for which the Activity stood at 109%.

A further experiment addresses T2, Cannabinoid receptor 1 (Rattus norvegicus, UniProt P20272). The experiment in a line: Displacement of [3H]SR141716A from CB1 receptor in rat cerebellar membrane after 90 mins by scintillation counting.
Details: not given
The class given is cell membranes, Cerebellum. The method, boiled down: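 Compounds were dissolved in DMSO, then diluted in 20 mM HEPES pH 7.4 with 1 mM MgCl2 and 0.5% fatty-acid-free BSA. Incubation was 30 °C for 90 min, stopped with ice-cold buffer and filtered on GF/C. Ki was derived by Cheng–Prusoff using fixed, independently measured Kd.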
`CCCCC/C=C\C/C=C\C/C=C\C/C=C\CCCCNS(=O)(=O)NCCC` showed a Ki of 2.34 µM.

In turn, `CCCCC/C=C\C/C=C\CCCCCCCCNS(N)(=O)=O` returned a Ki of 6.41 µM.

The compound `CCCCCCCC/C=C\CCCCCCCCNS(N)(=O)=O` gave a Ki of 1.89 µM.

On to `CCCNS(=O)(=O)NC(C)C12CC3CC(CC(C3)C1)C2` (configuration not stated), for which the Ki is above 10 µM.

Compound `CCCCC/C=C\C/C=C\CCCCCCCCNS(=O)(=O)NCCC` gave a Ki of 7.19 µM.

For the compound `CCCCC/C=C\C/C=C\C/C=C\C/C=C\CCCCNS(N)(=O)=O`, the inhibitory constant (Ki) is 4.01 µM.

Take `CCCCCCCCCCCCCCCCCCNS(N)(=O)=O`: the Ki is above 10 µM.

In turn, `CCCCCCCC/C=C\CCCCCCCCNS(=O)(=O)NCCC` showed a Ki above 10 µM.

Turning to `CCCNS(=O)(=O)NC12CC3CC(CC(C3)C1)C2`, the affinity, expressed as Ki, was 8.58 µM.

With `CCCNS(=O)(=O)NC1C2CC3CC(C2)CC1C3` (configuration not stated), the affinity, expressed as Ki, was 6.67 µM.

In turn, `CCCCCCCCCCCCCCCCCCNS(=O)(=O)NCCC` returned a Ki of 9.1 µM.

The target of a further experiment is T3, Cannabinoid receptor 2 (Rattus norvegicus) (UniProt Q9QZN9).
T3 sequence (whole entry): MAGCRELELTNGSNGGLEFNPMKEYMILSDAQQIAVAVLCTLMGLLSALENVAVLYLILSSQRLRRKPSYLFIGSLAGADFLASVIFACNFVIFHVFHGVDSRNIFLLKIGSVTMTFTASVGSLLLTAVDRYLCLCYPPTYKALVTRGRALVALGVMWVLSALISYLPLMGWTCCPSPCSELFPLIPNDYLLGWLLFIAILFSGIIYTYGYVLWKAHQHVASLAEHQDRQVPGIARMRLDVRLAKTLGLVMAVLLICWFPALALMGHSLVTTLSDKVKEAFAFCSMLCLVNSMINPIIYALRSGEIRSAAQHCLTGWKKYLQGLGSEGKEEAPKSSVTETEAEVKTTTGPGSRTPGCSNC
Description: Displacement of [3H]WIN-55212-2 from CB2 receptor in rat cerebellar membrane at 10 uM after 90 mins by scintillation counting. The class given is cell membranes. As to conditions: Cerebellum.
Take `CCCNS(=O)(=O)NC(C)C12CC3CC(CC(C3)C1)C2` (configuration not stated): the result was inactive.

As for `CCCNS(=O)(=O)NC12CC3CC(CC(C3)C1)C2`, the outcome was inactive.

Regarding `CCCNS(=O)(=O)NC1C2CC3CC(C2)CC1C3` (configuration not stated), the result was inactive.

With `CCCCCCCCCCCCCCCCCCNS(=O)(=O)NCCC`, the result was inactive.

The target of the next experiment is T2, Cannabinoid receptor 1. Description: Displacement of [3H]WIN-55212-2 from CB1 receptor in rat cerebellar membrane after 90 mins by scintillation counting.
Details: not given
The class given is cell membranes, Cerebellum. A digest of the protocol: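 Cerebellar membranes incubated in triplicate with radioligand ([3H]SR141716A 0.4 nM; [3H]WIN-55212-2 1 nM) and compound at 10^-5 to 10^-12 M final. Compounds were dissolved in DMSO, then diluted in 20 mM HEPES pH 7.4 with 1 mM MgCl2 and 0.5% fatty-acid-free BSA. Incubation was 30 °C for 90 min, stopped with ice-cold buffer and filtered on GF/C. Ki was derived by Cheng–Prusoff using fixed, independently measured Kd.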
The compound `CCCNS(=O)(=O)NC(C)C12CC3CC(CC(C3)C1)C2` (configuration not stated) had a Ki above 100 µM.

`CCCNS(=O)(=O)NC12CC3CC(CC(C3)C1)C2` yielded an inhibition constant Ki of 4.23 µM.

Regarding `CCCNS(=O)(=O)NC1C2CC3CC(C2)CC1C3` (configuration not stated), the Ki is above 10 µM.

With `CCCCCCCCCCCCCCCCCCNS(=O)(=O)NCCC`, the Ki was above 10 µM.

A further experiment addresses T3, Cannabinoid receptor 2 (Rattus norvegicus). Description: Displacement of [3H]WIN-55212-2 from CB2 receptor in rat cerebellar membrane at 0.001 nM after 90 mins by scintillation counting. The class given is cell membranes. The note with it: Cerebellum.
Turning to `CCCNS(=O)(=O)NC(C)C12CC3CC(CC(C3)C1)C2` (configuration not stated), the result was inactive.

With `CCCNS(=O)(=O)NC12CC3CC(CC(C3)C1)C2`, the outcome was inactive.

As for `CCCNS(=O)(=O)NC1C2CC3CC(C2)CC1C3` (configuration not stated), the result was inactive.

Turning to `CCCCCCCCCCCCCCCCCCNS(=O)(=O)NCCC`, the result was inactive.

Source of the values: ChEMBL document CHEMBL1155235 (Eur J Med Chem, 2009).
